Measured values gathered from unrelated publications.
Lines come from different studies, so protocols differ.

SMILES	test	test system	conditions	endpoint	value
O=C1NC(=O)[C@](CNC(=O)c2cnn(-c3ccccc3)n2)(C2CC2)N1	HPLC	–	pH 7.5	chromatographic logD	1.8
COc1ccc([C@@]23Oc4cc(OC)cc(OC)c4[C@@]24NC(C)=N[C@@]4(O)[C@H](C(=O)N(C)OC)[C@H]3c2ccccc2)cc1	metabolic stability	rat, liver microsomes	–	microsomal CLint	12.2 µL/min/mg
COc1ccsc1CNCC[C@@]1(c2ccccn2)CCOC2(CCCC2)C1	–	human, plasma	intravenous, 1.5 mg, single dose, infusion	clearance	721 mL/min
COc1ccc2c(c1)[C@]13CCCC[C@@H]1[C@H](C2)N(C)CC3	metabolic stability	Sprague-Dawley rat, hepatocytes	0.5 µM, pH 7.4	hepatocyte CLint	97 µL/min/10⁶ cells
C[C@]12CC[C@H]3[C@@H](CCC4=CC(=O)CC[C@@]43C)[C@@H]1CC[C@@H]2O	metabolic stability	Sprague-Dawley rat, hepatocytes	1 µM	hepatocyte CLint	240 µL/min/10⁶ cells
Cc1ncc2n1-c1ccc(Cl)cc1C(c1ccccc1F)=NC2	metabolic stability	Sprague-Dawley rat, hepatocytes	0.5 µM, pH 7.4	hepatocyte CLint	160 µL/min/10⁶ cells
Cn1nccc1[C@]1(CNC(=O)c2ccc(F)c(F)c2-c2ccc(C(F)(F)F)cc2)NC(=O)NC1=O	HPLC	–	pH 7.5	chromatographic logD	2.3
CONC(=O)[C@H]1[C@@H](O)[C@@]2(O)c3c(OC)cc(OC)cc3O[C@@]2(c2ccc(OC)cc2)[C@@H]1c1ccccc1	metabolic stability	rat, liver microsomes	–	microsomal CLint	23.8 µL/min/mg
CNC(C)Cc1ccc2nsnc2c1 (stereo not drawn)	metabolic stability	human, liver microsomes	0.5 µM	microsomal CLint	13.1 µL/min/mg
